# High-throughput results deposited in PubChem by several laboratories.
# Sampled rows, rich in hits. Any-hit rate of the full collection: about 1.4%.
# RTF Ca sens act: cardiac RTF calcium sensitivity activators, primary screen, biochemical, IANBD-TnC fluorescence, EC20 calcium | 340,000 tested, 0.24% active | activation, % at 7.2 µM | IANBD-labeled TnC RTF fluorescence at EC20 calcium; 0% EC20 calcium, 100% full calcium | AID 493008, 2010 | Troponin I, cardiac muscle (Homo sapiens) + Troponin T, cardiac muscle (Homo sapiens) + …;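 active means activation above the mean over all tested compounds plus 3 SD, cut at about 30% in these data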;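 further: rise in fluorescence read as greater calcium sensitivity of cardiac thin filaments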
# Tn7 DDE FP: inhibitors of Tn7 peptide binding to fibrin DD(E), primary screen, biochemical, fluorescence polarization, human fibrin, Tn7 probe; FP displacement of FITC-Tn7 peptide from fibrin DD(E); 0% = median of compound wells per plate; inhibition, % at 8.3 µM; 370,000 tested, 0.13% active; AID 720508, 2013;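 active means inhibition above the mean of compounds falling within the control limits plus 3 SD of them, cut at about 14% in these data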;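 further: 0% = plate median of compound wells and 100% = 10 µM Aha-Tn7 peptide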
# Target sequence (P02675 whole entry, looked up): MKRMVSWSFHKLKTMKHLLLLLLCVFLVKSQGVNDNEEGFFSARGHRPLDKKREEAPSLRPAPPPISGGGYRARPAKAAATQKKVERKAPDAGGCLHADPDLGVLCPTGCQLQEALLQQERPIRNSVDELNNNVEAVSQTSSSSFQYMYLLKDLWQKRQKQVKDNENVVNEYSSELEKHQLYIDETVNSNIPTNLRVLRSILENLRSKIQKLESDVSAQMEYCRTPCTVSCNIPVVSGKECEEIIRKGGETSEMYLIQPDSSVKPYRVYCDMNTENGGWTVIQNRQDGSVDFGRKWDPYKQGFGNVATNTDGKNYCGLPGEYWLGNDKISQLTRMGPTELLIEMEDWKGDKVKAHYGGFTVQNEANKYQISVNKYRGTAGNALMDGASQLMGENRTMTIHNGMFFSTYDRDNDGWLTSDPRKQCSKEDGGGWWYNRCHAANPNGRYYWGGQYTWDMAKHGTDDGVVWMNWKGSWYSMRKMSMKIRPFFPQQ
#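 Assay system: human fibrin DD(E) protein / Input: 2 µM fibrin DD(E) / Benchmarks: high control of 10 µM Aha-Tn7 peptide / Measured by: fluorescence polarization of the labelled Tn7 tracer / Medium: Tris buffer with calcium and detergent, pH 7.8 / Timing: 10 min compound pre-incubation, 3 h probe incubation at room temperature / Repeats: one replicate per compound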
# CRFBP-R2 agonist: agonists of CRF-BP/CRF-R2 complex, primary screen, cell-based, HEK293, calcium dye fluorescence, uHTS; calcium dye fluorescence (FLIPR); percent of saturating CRF peptide response; CRF-binding protein / CRF receptor 2 complex (human); 350,000 tested, 0.46% active; activation, % at 13.2 µM;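 active means activation of at least 50%, plus an integration ratio under a set limit after plate pattern correction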;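 further: plate controls were neutral control wells without compound for no effect and CRF at EC100 for full effect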
# Tn6 DDE FP: inhibitors of Tn6 peptide binding to fibrin DD(E), primary screen, biochemical, fluorescence polarization, human fibrin, Tn6 probe. Fibrin DD(E) TRITC-Tn6 fluorescence polarization displacement. inhibition, % at 8.3 µM. 370,000 tested, 0.21% active. AID 720509, 2013;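 active means inhibition above a per-campaign cutoff: mean of compounds within control limits plus 3 SD, cut at about 15% in these data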;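 further: 0% = median of all compound wells on the plate and 100% = blocking peptide control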
# CRFR2-BP antag: antagonists of CRF-BP/CRF-R2 complex, primary screen, cell-based, HEK293, calcium dye fluorescence, uHTS; CRF-induced calcium fluorescence; inhibition, % at 11.8 µM; 350,000 tested, 0.59% active;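 active means inhibition of the ligand-induced calcium signal above about 50% at the single tested concentration, limit read from the data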
# RTF Ca sens inh: cardiac RTF calcium sensitivity inhibitors, primary screen, biochemical, IANBD-TnC fluorescence, EC70 calcium; 340,000 tested, 0.12% active; inhibition, % at 7.15 µM; IANBD-labeled cardiac RTF, Ca2+ fluorescence;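 active means inhibition above the mean inhibition of all tested compounds plus 3 SD, cut at about 17% in these data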;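 further: assay run at fixed EC70 calcium of 1.6 mM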
# Starred values were filed as active, the others as inactive; x = not tested or not shown.
SMILES,RTF Ca sens act,Tn7 DDE FP,CRFBP-R2 agonist,Tn6 DDE FP,CRFR2-BP antag,RTF Ca sens inh
Cc1cccc(-n2c(O)c(/C=C/C=Nc3ccccc3)c(=O)[nH]c2=O)c1,77*,-29,56*,-3,-52,-100
COc1ccccc1N,x,-4,x,0,x,x
CC(CCN1CC1)=NNC(=O)Nc1cccc2ccccc12,-2,1,0,-1,6,0
O=C(O)c1ccccc1-c1ccc(C=C2C(=O)N(c3ccccc3)C(=S)N(c3ccccc3)C2=O)o1,2,1,2,-1,-6,-14
Cn1c(O)c(/C=C/C=Nc2ccccc2)c(=O)n(C)c1=S,29,1,55*,-4,-106,-39
COC1=CC2[C@@H]3Cc4ccc(OC)c(O)c4[C@]2(CCN3C)CC1=O (stereo partly drawn),-3,8,2,11,-11,1
CCOc1ccc(N2C(=O)/C(=C/c3ccco3)C(=O)NC2=S)cc1,-40,x,-2,x,9,56*
CN1CN(c2ccccc2)C2(CCN(CCCSc3ccccc3NC(=O)/C=C/c3ccccc3)CC2)C1=O,-3,-6,95*,-17,-9,-3
CCOP(=O)(OCC)c1cc(CC)ccc1O,-5,-2,-2,6,93*,-6
CCCCCc1nc2c(c(=O)c3ccccc3n2C)c(=O)n1C1CCCCCC1,3,-4,219*,-2,-199,-6
Cc1c2ccncc2c(C)c2c1[nH]c1ccccc12,4,x,101*,x,-135,10
Cc1ccccc1N1C(=O)NC(=O)/C(=C/c2ccc(N3CCOCC3)o2)C1=O,51*,-6,29,2,-21,-61
Cc1cc(S(=O)(=O)NCc2ccccc2)ccc1OCC(=O)N1CCN(C)CC1,-1,8,0,-2,0,-8
Cc1cccc(N2C(=O)/C(=C/c3ccc(N4CCN(C)CC4)o3)C(=O)NC2=S)c1C,89*,0,51*,-5,-29,-45
CC12CCC(=O)C=C1CC(O)C1C2CCC2(C)C1CCC2(C)O (stereo not drawn),-1,1,4,3,-21,4
CCOP(=O)(OCC)c1cccc(O)c1,-2,-2,-1,-1,14,-7
COc1cccc(-n2c(O)c(C=Nc3c(C)n(C)n(-c4ccccc4)c3=O)c(=O)[nH]c2=O)c1,3,-3,0,-2,9,-9
Cc1ccc(Sc2ccc(C=C3C(=O)N(C)C(=O)N(C)C3=O)o2)cc1,9,1,30,3,-99,-39
CC(C)(C)c1cc(O)ccc1O,x,1,x,-2,x,x
COC(=O)C1=C(c2ccc(F)cc2OCc2ccccc2)C[C@@H]2CC[C@H]1N2C(=O)NCc1ccc2c(c1)OCO2,4,-5,-1,1,16,-13
Cc1ccc(N=C(/N=C(\N)N[N+](=O)[O-])Nc2ccc(C)cc2)cc1,5,-4,0,-2,-7,3
N[C@@H](Cc1ccc(N(CCCl)CCCl)cc1)C(=O)O,3,2,-1,-4,-7,-4
COC(=O)Cn1cc(/C=C2\C(=O)NC(=O)N(c3ccccc3)C2=O)c2ccccc21,5,-1,87*,-1,-48,-10
CCCCCCCCCCCCCCCC[N+](C)(C)C,-2,-1,4,-17,66*,4
O=S(=O)(c1cccc(C(F)(F)F)c1)N1Cc2ccccc2-n2nncc2C1,x,1,0,8,0,x
SMILES,RTF Ca sens act,Tn7 DDE FP,CRFBP-R2 agonist,Tn6 DDE FP,CRFR2-BP antag,RTF Ca sens inh
O=C1NC(=O)C(=CN2CCc3ccccc32)C(=O)N1,7,4,2,-3,-9,-12
N#CC(C#N)=Cc1ccc(O)c(O)c1,7,8,9,1,-20,-1
Cc1ccccc1N1C(=O)NC(=O)/C(=C\c2cc(Br)c(N3CCOCC3)o2)C1=O,64*,-3,113*,0,-112,-51
CCc1ccccc1N1C(=O)/C(=C/c2ccc(N3CCN(C)CC3)o2)C(=O)NC1=S,65*,-5,55*,3,-31,-41
O=C(O)CCCc1ccc(N(CCCl)CCCl)cc1,0,-8,0,8,7,-1
CC1C2Cc3ccc(O)cc3C1(C)CCN2CC1CC1 (stereo not drawn),x,0,x,3,x,x
Cc1cc(N(CCCl)CCCl)ccc1/C=N/N=C(\N)c1cnccn1,5,-2,0,3,-20,-3
Cn1cc(C(=O)c2ccccc2)c2ccccc21,-4,-5,-11,5,53*,-1
CN1C(=O)C(=Cc2ccc(N3CCOCC3)o2)C(=O)N(C)C1=O,72*,-28,48,-5,1,-84
CC1(C)OC(c2ccccc2)=C/C(=C/C=C2C(=O)NC(=S)NC2=O)O1,x,-21,144*,-9,-194,x
C[C@]12CC[C@@H](O)C[C@@H]1CC[C@@H]1[C@@H]2CC[C@]2(C)C(=O)CC[C@@H]12,11,16*,-2,0,-6,-12
CSCCC(c1nnnn1C(C)(C)C)N1CCC2(CC1)C(=O)NCN2c1ccccc1 (stereo not drawn),x,-2,x,6,x,x
Cc1cc(N(CCCl)CCCl)ccc1C=Cc1ccncn1,79*,-33,37,-3,-49,-95
COc1ccc(CN2C(=O)NC(=O)/C(=C/c3cc(OC)c(OC)c(OC)c3)C2=O)cc1,7,2,13,4,0,-2
Cc1c(NS(=O)(=O)c2ccccc2)ccc([N+](=O)[O-])c1Cl,-2,-6,29,2,54*,1
Cc1ccc(N2C(=O)NC(=O)/C(=C\c3cn(CC(=O)O)c4ccccc34)C2=O)cc1,14,-9,13,-11,-10,-11
CCOC(=O)c1c(/N=C/C2C(=O)NC(=S)NC2=O)sc2c1CCC2,x,x,98*,x,-102,x
COc1ccc(N2C(=O)/C(=C/c3ccc(C)o3)C(=O)NC2=S)c(OC)c1,3,-1,3,5,10,-6
O=C(c1cc(Cl)cc(Cl)c1)N1Cc2ccccc2-n2nncc2C1,x,6,-2,7,5,x
CC/C(=C\C=C\[C@@H]1C=C[C@@H]2CCC[C@H]2[C@@H]1C(=O)c1ccc[nH]1)[C@@H]1O[C@@H]([C@@H](C)C(=O)O)CC[C@@H]1C,x,x,67*,x,22,x
